How the values were obtained:
[1] = species: Rattus norvegicus; experiment: Compound was tested for antihypertensive activity in rat after 1 hr postdose; format: functional
Summary of the method: (§1)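 DOCA/saline hypertensive Sprague-Dawley rats (250-350 g), six per group, given 10 mg/kg doca s.c. daily with saline until systolic BP reached 170 mmHg (usually 3-4 weeks). Oral 25 mg/kg in 5 mL/kg 1% methylcellulose. Systolic BP by tail-cuff before and 1, 4, 24 h after; drop reported as mean ± SD.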

[2] = species: Rattus norvegicus; experiment: Compound was tested for antihypertensive activity in rat after 24 hr postdose; format: functional; summary of the method: as §1
[3] = species: Rattus norvegicus; experiment: Compound was tested for antihypertensive activity in rat after 4 hr postdose; format: functional; summary of the method: as §1
[4] = species: Rattus norvegicus; experiment: Diuretic activity in rats at time intervals of 0-24 hours; format: functional, Urine
Summary of the method: (§2)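 Male Sabra rats (170-200 g), starved 18 h, given 50 mg/kg by stomach tube in saline (25 mL/kg load), eight per compound, saline and furosemide controls run alongside. Held two per metabolic cage at 22 °C without food or water. Urine volume measured at 5 and 24 h collections.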

[5] = species: Rattus norvegicus; experiment: Diuretic activity in rats at time intervals of 0-5 hours; format: functional, Urine; summary of the method: as §2
[6] = species: Rattus norvegicus; experiment: Diuretic activity in rats at time intervals of 5-24 hours; format: functional, Urine; summary of the method: as §2
[7] = tested on: Rattus norvegicus; experiment: Blood pressure was measured in spontaneously hypertensive rat after po administration at 24 hr; format: functional
Summary of the method: (§3)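 Male-unspecified SHR (250-350 g; baseline BP at least 170 mmHg by indirect tail-cuff plethysmography), nonanesthetized, five per group. Single oral dose of 75 mg/kg. Indirect BP and heart rate recorded before dosing and 4, 8 and 24 h after. Group means reported, BP ± SEM.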

[8] = tested on: Rattus norvegicus; experiment: Blood pressure was measured in spontaneously hypertensive rat after po administration at 4 hr; format: functional; summary of the method: as §3
[9] = tested on: Rattus norvegicus; experiment: Blood pressure was measured in spontaneously hypertensive rat after po administration at 8 hr; format: functional; summary of the method: as §3
[10] = tested on: Rattus norvegicus; experiment: The heart rate was measured in spontaneous hypertensive rat after po administration at 4 hr; format: functional; summary of the method: as §3
[11] = tested on: Rattus norvegicus; experiment: The heart rate was measured in spontaneously hypertensive rat after po administration at 24 hr; format: functional; summary of the method: as §3
[12] = tested on: Rattus norvegicus; experiment: The heart rate was measured in spontaneously hypertensive rat after po administration at 8 hr; format: functional; summary of the method: as §3
[13] = species: Rattus norvegicus; experiment: Saluretic activity in rats after 5-24 hours, as sodium ion concentration in urine; format: functional
Summary of the method: (§4)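 Male Sabra rats (170-200 g), fasted 18 h, dosed orally 50 mg/kg in saline at 25 mL/kg, eight per compound, two per metabolic cage, no food or water. Urine collected 5 and 24 h after dosing and centrifuged. Chloride titrated with Hg(NO3)2/diphenylcarbazone after HNO3 acidification; Na+ and K+ by atomic absorption.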

[14] = species: Rattus norvegicus; experiment: Saluretic activity in rats after 0-24 hours, as chloride ion concentration in urine; format: functional; summary of the method: as §4
[15] = species: Rattus norvegicus; experiment: Saluretic activity in rats after 0-24 hours, as potassium ion concentration in urine; format: functional; summary of the method: as §4
[16] = species: Rattus norvegicus; experiment: Saluretic activity in rats after 0-24 hours, as sodium ion concentration in urine; format: functional; summary of the method: as §4
[17] = species: Rattus norvegicus; experiment: Saluretic activity in rats after 0-5 hours, as chloride ion concentration in urine; format: functional; summary of the method: as §4
[18] = species: Rattus norvegicus; experiment: Saluretic activity in rats after 0-5 hours, as sodium ion concentration in urine; format: functional; summary of the method: as §4
[19] = species: Rattus norvegicus; experiment: Saluretic activity in rats after 5-24 hours, as chloride ion concentration in urine; format: functional; summary of the method: as §4
[20] = species: Rattus norvegicus; experiment: Saluretic activity in rats after 5-24 hours, as potassium ion concentration in urine; format: functional; summary of the method: as §4
[21] = species: Rattus norvegicus; experiment: Saluretic activity in rats after 0-5 hours, as potassium ion concentration in urine; format: functional; summary of the method: as §4
[22] = species: Rattus norvegicus; experiment: Saluretic activity in rats after 0-24 hours, as ratio of Na+/K+ ion concentration in urine; format: functional; summary of the method: as §4
[23] = species: Rattus norvegicus; experiment: Saluretic activity in rats after 0-5 hours, as ratio of Na+/K+ ion concentration in urine; format: functional; summary of the method: as §4
[24] = species: Rattus norvegicus; experiment: Saluretic activity in rats after 5-24 hours, as ratio of Na+/K+ ion concentration in urine; format: functional; summary of the method: as §4

In the case of NS(=O)(=O)c1cc2c(=O)n(Cc3ccccc3)ncc2cc1Cl, the “Decrease in blood pressure” value [1] is reported as 23 mmHg, the “Decrease in blood pressure” value [2] is reported as 47 mmHg and the “Decrease in blood pressure” value [3] is reported as 36 mmHg. It also gave a Diuretic activity [4] of 10.8 mL, a Diuretic activity [5] of 5.9 mL and a Diuretic activity [6] of 4.9 mL. The BP [7] was 170.2 mmHg, the Delta blood pressure [7] was 14.6 mmHg and the BP [8] was 163.2 mmHg. The Delta blood pressure [8] was 23.4 mmHg, the BP [9] was 149 mmHg and the Delta blood pressure [9] was 40.2 mmHg. For the same compound, the Heart rate [10] was 399.6 beats min-1, the Heart rate [11] was 402 beats min-1 and the Heart rate [12] was 411.6 beats min-1. The Saluretic activity [13] was 5.92 m equiv kg-1, the Saluretic activity [14] was 13.69 m equiv kg-1 and the Saluretic activity [15] was 5.3 m equiv kg-1. For the same compound, the Saluretic activity [16] was 12.32 m equiv kg-1, the Saluretic activity [17] was 7.97 m equiv kg-1 and the Saluretic activity [18] was 6.4 m equiv kg-1. It also gave a Saluretic activity [19] of 5.72 m equiv kg-1, a Saluretic activity [20] of 3.36 m equiv kg-1 and a Saluretic activity [21] of 1.94 m equiv kg-1. The Ratio [22] was 2.32, the Ratio [23] was 3.29 and the Ratio [24] was 1.78.
